Reference: publication PMC2652733 (Bioconjugate chemistry, 2009)

Legend:
RIF tumors = test: In vivo photosensitizing; parameters: species or system C3H mice
RIF tumor cells = test: In vitro photosensitizing efficacy; type: cell-based; settings: for in vitro photosensitizing ability: lower light and drug doses, RIF cells; for in vitro photosensitizing ability (comparative): 24 h post-incubation, light dose 6.0 J/cm^2, drug concentration 1.0 μM and higher, 700 nm
Procedure, shortened: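 RIF cells were grown in α-MEM with 10% FCS and plated at 5 × 10³ cells/well overnight. Test compound was added at varied concentrations for 24 h at 37°C in the dark, then replaced with drug-free medium. Cells were irradiated with a 700 nm dye laser (3.2 mW/cm², 0-6 J/cm²) and kept 48 h in the dark. MTT was added for 4 h, followed by DMSO and a 560 nm read. Survival was expressed as % of the drug-no-light control, with 4 replicate wells.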

[1] = Biodistribution of 124I-labeled compounds; type: in vivo, C3H mice bearing RIF tumors
Procedure, shortened: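 RIF cells (3 × 10⁵ in 30 μl complete α-MEM) were implanted s.c. in the axilla of C3H mice and grown to 4-5 mm diameter (~5 days). The 124I-labelled test compound, in saline with 10% ethanol, was given via tail vein at 50-200 μCi. Thyroid uptake was not blocked. 3-4 mice per time point were killed at 24-96 h. Organs, blood and tail were weighed and gamma-counted, giving %ID/g.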

[2] = dose 2μmol/kg, 705 nm, 135 J/cm^2, 75 mW/cm^2
[3] = 24h PI, C3H mice bearing RIF tumors, i.v. 50-200 uCi

For `CCc1c(C)c2cc3nc(cc4[nH]c(c5c6nc(cc1[nH]2)C(C)=C6C(=O)C5)[C@@H](CCC(=O)OC)[C@@H]4C)C(C)=C3C(C)OCc1cccc(I)c1` (stereo partly shown) [compound 1, 3-{1’- (3-iodobenzyloxy)ethyl}pyropheophorbide-a methyl ester], the “mice tumor free on day 60” value (RIF tumors; dose 1.5 μmol/kg i.v., 665 nm, 135 J/cm^2, 75 mW/cm^2 at 24 h post injection, 5 mice/group) was 4/5.
In the case of `CCCCCCN1C(=O)C2=C(C)c3cc4[nH]c(cc5nc(cc6[nH]c(c(c2n3)C1=O)[C@@H](CCC(=O)OC)[C@@H]6C)C(C)=C5C(C)OCc1cccc(I)c1)c(C)c4CC` (stereo partly shown) [compound 4, 3-{1’- (3-iodobenzyloxy)ethyl}purpurin-18-N-hexylimide methyl ester], the “toxicity after PDT treatment” value (RIF tumors; [2]) is reported as “toxic and all mice died within 24 h PDT treatment” and the “in vitro photosensitizing ability” value (RIF tumor cells) is reported as “ineffective”.
With `CCCCCCOC(C)C1=C(C)c2cc3[nH]c(c4c5nc(cc6[nH]c(cc1n2)c(C)c6CC)C(C)=C5C(=O)N(Cc1cccc(I)c1)C4=O)[C@@H](CCC(=O)OC)[C@@H]3C` (stereo partly shown) [compound 5, 3-{1’- (Hexyloxy)ethyl}purpurin-18-N-(3-iodo)benzylimide methyl ester] the “in vivo PDT activity” value (RIF tumors; [2]) was “did not show any significant activity”, the “in vivo PDT activity” value (RIF tumors; doses 2.5 and 3.0 μmol/kg, 705 nm, 135 J/cm^2, 75 mW/cm^2) was “quite effective” and the “in vitro photosensitizing ability (comparative)” value (RIF tumor cells) was “more effective than the structural isomer 4”. For the same compound, the “in vitro photosensitizing ability” value (RIF tumor cells) was “ineffective”.
In the case of `CCc1c(C)c2cc3nc(cc4[nH]c(c5c6nc(cc1[nH]2)C(C)=C6C(=O)N(Cc1cccc(I)c1)C5=O)[C@@H](CCC(=O)OC)[C@@H]4C)C(C)=C3C(C)OC` (stereo partly shown) [compound 10, 3-{1’- (methoxy)ethyl}purpurin-18-N-(3-iodo)benzylimide methyl ester], the “in vivo PDT efficacy, fold less effective over the lead compound 1” value (RIF tumors; 705 nm (10), 135 J/cm^2, 75 mW/cm^2, 24 h post-injection) is reported as “at least 1.5 fold”, the “in vivo PDT activity compared with hexyl ether analog 5” value (RIF tumors; doses of 1.0 and 2.5 mmol/kg, 705 nm, 135 J/cm^2, 75 mW/cm^2, 24 h post-injection) is reported as “enhanced activity” and the “in vitro photosensitizing ability (comparative)” value (RIF tumor cells) is reported as “enhanced efficacy over the isomers 4 and 5”. The “tumor uptake (abstract statement)” value ([1]; methyl ether analog versus purpurinimide 5) was “improved tumor uptake”.
For “^124I- labeled analog of 3-{1’- (3-iodobenzyloxy)ethyl}purpurin-18-N-hexylimide methyl ester [compound 8]”, the “liver uptake in comparison of the 124I-analog of pyropheophorbide 1” value [1, 3] was 32 fold and the “spleen uptake in comparison of the 124I-analog of pyropheophorbide 1” value [1, 3] was 85 fold.
